Assays:
[1] = Displacement of [3H]-PN200-110 from L-type calcium channel dihydropyridine binding site in Wistar rat cortex homogenate after 60 mins by liquid scintillation spectometric analysis; format: tissue-based
Method in brief: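 Competition binding on rat cortex homogenate with (+)-[5-methyl-3H]PN200-110. Compounds are dissolved in DMSO as 10⁻² M stocks and diluted in buffer. Six displacer concentrations are tested, each in triplicate. IC50 is obtained by −log probit analysis and Ki by the Prusoff method. Values are mean ± SEM of 3−5 separate experiments done in triplicate.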

[2] = species: Rattus norvegicus; assay: Displacement of [3H]-PN200-110 from L-type calcium channel dihydropyridine binding site in Wistar rat cortex homogenate at 100 uM after 60 mins by liquid scintillation spectometric analysis relative to control; format: tissue-based
Method in brief: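 Binding on rat cortex homogenate using (+)-[5-methyl-3H]PN200-110. The read-out is percent of maximal radioligand displacement at 100 μM test compound. Compounds are made up as 10⁻² M DMSO stocks and diluted in buffer. Values are from 3−5 separate experiments done in triplicate.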

[3] = species: Cavia porcellus; assay: Displacement of [3H]-PN200-110 from L-type calcium channel in Hartley guinea pig ventricular membrane […] after 90 mins relative to control
[4] = Displacement of [3H]-PN200-110 from L-type calcium channel in Hartley guinea pig atrial membrane after 90 mins; format: cell membranes, Cavia porcellus, Cardiac atrium
Method in brief: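 Guinea pig atrial membranes are labelled at the 1,4-DHP site with (+)-[5-methyl-3H]PN200-110 at 0.5 nM. Competitor is added over 0.001−100 μM from 10⁻² M DMSO stocks diluted in buffer. Results are given as IC50 and Ki, mean ± SEM. Student's t-test is applied with P<0.001.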

[5] = species: Cavia porcellus; assay: Displacement of [3H]-PN200-110 from L-type calcium channel in Hartley guinea pig atrial membrane at 100 uM after 90 mins relative to control; format: cell membranes; conditions: Cardiac atrium
[6] = test system: Ileum; assay: Relaxant activity in potassium depolarized guinea pig ileum longitudinal smooth muscle assessed as inhibition of calcium-induced contraction; format: functional, tissue-based; conditions: Cavia porcellus
Method in brief: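 K⁺-depolarized (80 mM) guinea pig ileum longitudinal smooth muscle is used. Calcium-induced contraction is measured with cumulative compound addition.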

[7] = test system: Ileum; assay: Relaxant activity in potassium depolarized guinea pig ileum longitudinal smooth muscle assessed as inhibition of calcium-induced contraction at 5x10'-5 M relative to control; format: functional, Cavia porcellus; parameters: scale not given: the % may be the effect or the level left
[8] = test system: Aorta; assay: Relaxant activity in potassium depolarized guinea pig aortic strips assessed as inhibition of calcium-induced contraction at 5x10'-5 M relative to control; format: functional, Cavia porcellus; parameters: scale not given: the % may be the effect or the level left
[9] = Negative chronotropic activity in guinea pig right atrium assessed as decrease in atrial rate; format: functional, tissue-based; conditions: Cavia porcellus, Cardiac atrium
Method in brief: (§1)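 Isolated guinea pig atria are used, with left atria driven at 1 Hz. Compounds are added cumulatively. EC50 is derived from log concentration−response curves by Litchfield–Wilcoxon probit analysis, n = 6−7. EC50 is not calculated when the maximal effect is below 50%.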

[10] = Negative chronotropic activity in guinea pig right atrium assessed as decrease in atrial rate at 5x10'-5 M relative to control; format: functional, Cavia porcellus, Cardiac atrium; parameters: scale not given: the % may be the effect or the level left
[11] = Negative inotropic activity in guinea pig left atrium assessed as decrease in developed tension at 10^-6 M relative to control; format: functional, Cavia porcellus, Cardiac atrium; parameters: scale not given: the % may be the effect or the level left
[12] = test system: HEK293; assay: Displacement of [3H]-PN200-110 from voltage-gated calcium channel subunit alpha Cav1.2a (unknown origin) expressed in HEK293 cells at 100 uM after 90 mins by liquid scintillation counting analysis relative to control; format: cell-based; conditions: Homo sapiens
[13] = test system: Ileum; assay: Relaxant activity in potassium depolarized guinea pig ileum longitudinal smooth muscle assessed as inhibition of calcium-induced contraction at 5x10'-6 M relative to control; format: functional, Cavia porcellus; parameters: scale not given: the % may be the effect or the level left
[14] = test system: Aorta; assay: Relaxant activity in potassium depolarized guinea pig aortic strips assessed as inhibition of calcium-induced contraction at 10^-4 M relative to control; format: functional, Cavia porcellus; parameters: scale not given: the % may be the effect or the level left
Method in brief: (§2)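 Guinea pig aortic strips and ileum longitudinal smooth muscle are depolarized with 80 mM K⁺. The read-out is percent inhibition of calcium-induced contraction. Aorta is tested at 10⁻⁴ M and ileum at 10⁻⁵ M.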

[15] = Negative chronotropic activity in guinea pig right atrium assessed as decrease in atrial rate at 10^-4 M relative to control; format: functional, Cavia porcellus, Cardiac atrium; parameters: scale not given: the % may be the effect or the level left
Method in brief: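 The read-out is decrease in rate of spontaneously beating isolated guinea pig right atrium at 10⁻⁴ M. It is expressed as percent change from control, n = 7−8.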

[16] = Displacement of [3H]-PN200-110 from voltage-gated calcium channel subunit alpha Cav1.2a (unknown origin) expressed in HEK293 cells after 90 mins by liquid scintillation counting analysis; format: cell-based, Homo sapiens
Method in brief: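 Intact HEK-293 cells stably transfected with a rabbit Cav1.2a (α1c-a) plasmid are used. They are incubated with 0.5 nM (+)-[5-methyl-3H]PN200-110 plus competitor at 0.001−100 μM, from 10⁻² M DMSO stocks diluted in buffer. IC50 values are given as mean ± SEM.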

[17] = Displacement of [3H]-PN200-110 from L-type calcium channel in Hartley guinea pig ventricular membrane […] after 90 mins; parameters: species or system Cavia porcellus
[18] = test system: Ileum; assay: Relaxant activity in potassium depolarized guinea pig ileum longitudinal smooth muscle assessed as inhibition of calcium-induced contraction at 10^-5 M relative to control; format: functional, Cavia porcellus; parameters: scale not given: the % may be the effect or the level left; method in brief: as §2
[19] = Negative inotropic activity in guinea pig left atrium assessed as decrease in developed tension at 10^-4 M relative to control; format: functional, Cavia porcellus, Cardiac atrium; parameters: scale not given: the % may be the effect or the level left
[20] = test system: Ileum; assay: Relaxant activity in potassium depolarized guinea pig ileum longitudinal smooth muscle assessed as inhibition of calcium-induced contraction at 5x10'-7 M relative to control; format: functional, Cavia porcellus; parameters: scale not given: the % may be the effect or the level left
[21] = Negative chronotropic activity in guinea pig right atrium assessed as decrease in atrial rate at 10^-5 M relative to control; format: functional, Cavia porcellus, Cardiac atrium; parameters: scale not given: the % may be the effect or the level left
[22] = Negative inotropic activity in guinea pig left atrium assessed as decrease in developed tension; format: functional, tissue-based; conditions: Cavia porcellus, Cardiac atrium; method in brief: as §1
[23] = Selectivity ratio of EC50 for negative chronotropic activity in guinea pig right atrium to EC50 for negative inotropic activity in guinea pig left atrium; format: functional, Cavia porcellus, Cardiac atrium
[24] = Negative chronotropic activity in guinea pig right atrium assessed as decrease in atrial rate at 5x10'-6 M relative to control; format: functional, Cavia porcellus, Cardiac atrium; parameters: scale not given: the % may be the effect or the level left
[25] = test system: Ileum; assay: Relaxant activity in potassium depolarized guinea pig ileum longitudinal smooth muscle assessed as inhibition of calcium-induced contraction at 10^-4 M relative to control; format: functional, Cavia porcellus; parameters: scale not given: the % may be the effect or the level left
[26] = Negative inotropic activity in guinea pig left atrium assessed as decrease in developed tension at 10^-5 M relative to control; format: functional, Cavia porcellus, Cardiac atrium; parameters: scale not given: the % may be the effect or the level left
[27] = test system: Ileum; assay: Relaxant activity in potassium depolarized guinea pig ileum longitudinal smooth muscle assessed as inhibition of calcium-induced contraction at 10^-7 M relative to control; format: functional, Cavia porcellus; parameters: scale not given: the % may be the effect or the level left

IC50 [1] [µM] | Ki [1] [µM] | %max [2] [%] | %max [3] [%] | IC50 [4] [µM] | Ki [4] [µM] | %max [5] [%] | IC50 [6] [µM] | EC50 [9] [µM] | IC50 [17] [µM] | Ki [17] [µM] | SMILES | %max [12] [%] | Activity [14] [%] | also measured
0.1 | 0.059 | 70 | < 50 | 0.022 | 0.0048 | 52 | 16 | 12.5 |  |  | COC(=O)C1=C(C)NC(C)=C(C(=O)OC)C1c1c(-c2cccnc2)nc2sc(C)cn12 | < 50 |  | Activity [7]: 83%; Activity [8]: 19%; Activity [10]: 86%; Activity [11]: 18%
 |  |  |  |  |  |  | 1.37 | 40.5 |  |  | COC(=O)C1=C(C)NC(C)=C(C(=O)OC)C1c1c(-c2cccs2)nc2sc(C)cn12 |  | 9 | Activity [13]: 81%; Activity [15]: 70%; Activity [11]: 40%
0.35 | 0.11 | 77 | 93 | 0.39 | 0.14 | 50 |  |  | 0.046 | 0.016 | COC(=O)C1=C(C)NC(C)=C(C(=O)OC)C1c1c(-c2ccc(OC)c(OC)c2)nc2sccn12 | 55 |  | IC50 [16]: 0.062 µM; Ki [16]: 0.023 µM
0.99 | 0.33 | 90 | 96 | 0.29 | 0.09 | 92 |  |  | 0.45 | 0.16 | COC(=O)C1=C(C)NC(C)=C(C(=O)OC)C1c1c(-c2cccc(OC)c2)nc2sccn12 | < 50 |  | 
 |  |  |  |  |  |  | 3.52 | 2.3 |  |  | COC(=O)C1=C(C)NC(C)=C(C(=O)OC)C1c1c(-c2ccsc2)nc2sc(C)cn12 |  | 6 | Activity [18]: 74%; Activity [15]: 85%; Activity [19]: 12%
 |  |  | 50 | 0.065 | 0.023 | 53 |  |  | 3.32 | 1.16 | CCCc1cn2c(C3C(C(=O)OC)=C(C)NC(C)=C3C(=O)OC)c(-c3c(OC)ccc(OC)c3[N+](=O)[O-])nc2s1 | 55 |  | IC50 [16]: 0.0044 µM; Ki [16]: 0.0016 µM
1020 | 340 | 60 | < 50 | 0.12 | 0.042 | 95 |  |  |  |  | COC(=O)C1=C(C)NC(C)=C(C(=O)OC)C1c1c(Cl)nc2sc(C)cn12 | < 50 |  | 
0.24 | 0.17 | 98 | 91 | 0.078 | 0.017 | 76 | 0.046 | 2.63 | 1.43 | 0.51 | CCOC(=O)C1=C(C)NC(C)=C(C(=O)OCC)C1c1c(-c2cc(OC)ccc2OC)nc2sccn12 | 94 | 29 | IC50 [16]: 0.86 µM; Ki [16]: 0.3 µM; Activity [20]: 85%; Activity [21]: 88%; Activity [19]: 93%; EC50 [22]: 1.16 µM
 |  |  |  |  |  |  | 0.18 | 2.16 |  |  | COC(=O)C1=C(C)NC(C)=C(C(=O)OC)C1c1c(-c2c(Cl)csc2Cl)nc2sccn12 |  |  | Activity [20]: 95%; Activity [8]: 22%; Ratio EC50 [23]: 47; Activity [24]: 77%; Activity [19]: 74%; EC50 [22]: 0.046 µM
 |  |  |  |  |  |  | 9.69 | 7.49 |  |  | COC(=O)C1=C(C)NC(C)=C(C(=O)OC)C1c1c(-c2ccncc2)nc2sc(C)cn12 |  | 4 | Activity [25]: 97%; Activity [10]: 93%; Activity [11]: 44%
38.6 | 13.9 | 52 | < 50 | 0.14 | 0.049 | 91 |  |  |  |  | COC(=O)C1=C(C)NC(C)=C(C(=O)OC)C1c1c(-c2ccccc2C(F)(F)F)nc2sccn12 | < 50 |  | 
 |  |  |  |  |  |  | 2.57 | 24.4 |  |  | COC(=O)C1=C(C)NC(C)=C(C(=O)OC)C1c1c(-c2ccccn2)nc2sccn12 |  |  | Activity [18]: 87%; Activity [8]: 28%; Ratio EC50 [23]: 45; Activity [15]: 71%; Activity [26]: 58%; EC50 [22]: 0.54 µM
 |  |  |  |  |  |  | 0.96 |  |  |  | COC(=O)C1=C(C)NC(C)=C(C(=O)OC)C1c1c(-c2ccncc2)nc2sccn12 |  | 14 | Activity [13]: 90%; Activity [21]: 25%; Activity [11]: 46%
1.03 | 0.74 | 53 | 70 | 0.24 | 0.052 | 60 | 0.0023 | 1.06 | 2.05 | 0.74 | COC(=O)C1=C(C)NC(C)=C(C(=O)OC)C1c1c(-c2ccsc2)nc2sccn12 | 65 | 11 | IC50 [16]: 0.49 µM; Ki [16]: 0.15 µM; Activity [27]: 85%; Activity [24]: 87%; Activity [19]: 47%
106 | 34.7 | 52 |  |  |  |  |  |  |  |  | COC(=O)C1=C(C)NC(C)=C(C(=O)OC)C1c1c(Cl)nc2scc(C)n12 |  |  | 
 |  |  |  |  |  |  | 2.81 | 39.9 |  |  | COC(=O)C1=C(C)NC(C)=C(C(=O)OC)C1c1c(-c2ccccn2)nc2sc(C)cn12 |  | 13 | Activity [18]: 78%; Activity [15]: 72%; Activity [11]: 42%
1.21 | 0.41 | 79 | 60 | 0.25 | 0.09 | 54 |  |  | 0.84 | 0.31 | COC(=O)C1=C(C)NC(C)=C(C(=O)OC)C1c1c(-c2cc(OC)cc(OC)c2)nc2sccn12 | 50 |  | IC50 [16]: 0.61 µM; Ki [16]: 0.19 µM
1.65 | 0.52 | 75 |  |  |  |  |  |  |  |  | COC(=O)C1=C(C)NC(C)=C(C(=O)OC)C1c1c(C(F)(F)F)nc2sccn12 |  |  | 
 |  |  |  |  |  |  | 3.55 | 28.4 |  |  | COC(=O)C1=C(C)NC(C)=C(C(=O)OC)C1c1c(-c2cccnc2)nc2sccn12 |  | 36 | Activity [18]: 91%; Activity [15]: 98%; Activity [26]: 25%
0.21 | 0.16 | 56 | < 50 | 0.12 | 0.044 | 65 |  |  |  |  | COC(=O)C1=C(C)NC(C)=C(C(=O)OC)C1c1c(-c2cc(OC)ccc2OC)nc2sccn12 | < 50 |  | 
